Screening data (PubChem)
This is a sample that favours compounds with a hit; in the whole collection about 2.9% have one here.
ABHD5-PLIN5 inh – inhibitors of human ABHD5-perilipin-5 interaction. inhibition, % at 4 µM. 0.78% of 360,000 active. AID 602281. Split G. princeps luciferase complementation, luminescence, 4 h. Q00G26+Q8WTS1;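 active means inhibition above the mean inhibition across every tested compound plus 3 SD, cut at about 22% in these data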;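 further: 0% = DMSO only wells and the 100% control is not disclosed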
HCV core dimer – HCV core protein dimerization inhibition. TR-FRET GST/Flag-core106 dimerization, 1536-well. inhibition, % at 5 µM. 0.33% of 300,000 active. AID 1899;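 active means inhibition above the mean of all tested compounds plus 3 SD, set per screening campaign, cut at about 45% in these data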
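Material: GST/Flag-tagged HCV core106 proteins. Incubation: 4 h, 22.5 °C incubation. Read-out basis: inhibition (%) from 671 over 617 nm ratio. Measured by: TR-FRET, excitation 340 nm, emission 617 and 671 nm.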
APOBEC3G inh – inhibitors of human APOBEC3G DNA deaminase; Q9HC16; recombinant A3G, ssDNA deamination FAM/TAMRA fluorescence; inhibition, % at 20 µM; 0.28% of 330,000 active; AID 493012;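 active means inhibition of at least 40% at 20 µM, with no more than 30% in the related APOBEC3A deaminase screen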;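 further: plate controls were DMSO wells with A3G for no effect and wells lacking A3G enzyme for full effect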
NS3 helicase inh – inhibitors of Hepatitis C virus NS3 helicase; inhibition, % at 10.9 µM; 0.56% of 290,000 active; NS3 helicase DNA unwinding, Cy5 molecular beacon fluorescence; AID 1800;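 active means inhibition above the mean of all tested compounds plus 3 SD, set per campaign, cut at about 35% in these data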;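 further: 0% = DMSO wells and 100% = thioflavine S control wells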
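Material: hepatitis C virus NS3 helicase domain fragment enzyme; measured by: Cy5 fluorescence, 0 and 60 min reads; control set: DMSO and thioflavine S; incubation: 60 min unwinding reaction at 25 °C after ATP addition; read-out basis: % inhibition from 60/0 min fluorescence ratio, DMSO 0%, thioflavine S 100%; repeats: singlicate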
APOBEC3A inh – human APOBEC3A DNA deaminase inhibition; P31941; recombinant A3A, FAM/TAMRA ssDNA deamination fluorescence; inhibition, % at 20 µM; 0.41% of 330,000 active; AID 493011;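 active means at least 40% inhibition at 20 µM here, with at most 30% in a related deaminase screen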;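 further: plate controls were A3A with DMSO for no effect and wells lacking A3A enzyme for full effect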
PRMT1 FP inh – inhibitors of human PRMT1; Q99873; recombinant PRMT1, activity-based probe fluorescence polarization; inhibition, % at 2.79 µM; 1.3% of 370,000 active; AID 652257;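 active means inhibition above about 21% made by adding two undisclosed values, limit read from the data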
Target sequence (Q99873 whole entry, looked up): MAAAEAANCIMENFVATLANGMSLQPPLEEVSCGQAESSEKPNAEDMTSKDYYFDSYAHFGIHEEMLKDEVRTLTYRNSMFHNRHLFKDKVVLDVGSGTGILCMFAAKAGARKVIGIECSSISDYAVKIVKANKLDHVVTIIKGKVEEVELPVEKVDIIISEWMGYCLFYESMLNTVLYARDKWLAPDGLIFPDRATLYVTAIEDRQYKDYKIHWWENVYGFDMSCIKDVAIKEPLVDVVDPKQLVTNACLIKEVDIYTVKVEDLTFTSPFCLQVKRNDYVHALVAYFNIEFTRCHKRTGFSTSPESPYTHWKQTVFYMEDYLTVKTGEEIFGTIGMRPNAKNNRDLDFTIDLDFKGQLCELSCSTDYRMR
PRMT1 confirm – PRMT1 (human) inhibition, FP confirmation; shares compounds with PRMT1 FP inh; AID 687036; inhibition, % at 2.79 µM; 42% of 3,300 active; recombinant His-PRMT1, activity-based probe fluorescence polarization;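 active means mean inhibition across replicates above the hit cutoff derived for the earlier primary screen, cut at about 22% in these data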
* = called active by the depositor; / = no result shown.

SMILES	ABHD5-PLIN5 inh	HCV core dimer	APOBEC3G inh	NS3 helicase inh	APOBEC3A inh	PRMT1 FP inh	PRMT1 confirm
Cc1ccc(S(=O)(=O)N2C[C@H]3C(=O)C[C@@H](c4ccccc4F)N(S(=O)(=O)c4ccc(C)cc4)[C@H]3C[C@H]2c2ccccc2)cc1	17	/	/	/	/	4	/
Nc1c(C(=O)N2CCCC2)sc2nc(-c3ccccc3)ccc12	-5	4	-2	-4	-8	34*	5
Cc1ccc(N2CC(C(=O)OCC(=O)Nc3ccc(Cl)cc3)CC2=O)cc1 (centres undefined)	3	/	-10	/	-4	2	/
N#Cc1c(N)sc(=S)c2c1CCCCC2	-15	4	26	9	20	40*	36*
CCC(=O)OCCNc1cc(Sc2nc3ccccc3s2)c2nonc2c1[N+](=O)[O-]	21	4	12	-8	-2	68*	76*
CC(C)c1csc(CN2CCC(C(=O)Nc3cccc(-c4ccco4)c3)CC2)n1	5	/	/	/	/	27*	-1
COc1ccc(/C=N/NC(=O)CCN2CCN(c3ccccc3)CC2)c(OC)c1OC	0	-5	-4	-4	-5	0	/
OC[C@@H]1CN(Cc2cccs2)C[C@H](n2cnc3c(NCc4ccco4)ncnc32)O1	-8	/	/	/	/	3	/
CN(CC(=O)O)S(=O)(=O)c1cccs1	-5	-7	-1	-2	0	-1	/
O=C(CSc1nnc(-c2cccnc2)n1Cc1ccco1)N1c2ccccc2Sc2ccccc21	16	4	-5	-13	-4	40*	16
Cc1cccc(NC(=O)CS(=O)CC(=O)Nc2cnc3ccccc3c2)c1C (centres undefined)	0	-2	1	-9	-4	-7	/
CCCOc1ccc(N2C(=O)CC(N3CCC(C(=O)OCC)CC3)C2=O)cc1 (centres undefined)	16	-1	-4	13	-2	56*	6
Fc1cccc(Cl)c1CSc1nnc2ccccn12	1	3	-8	-8	0	-2	/
CCOC(=O)c1sc(NNC(=O)c2ccc(F)cc2)nc1C	11	1	-6	6	-3	42*	2
Cc1ccc(N2CC(NC(=O)C3CC3)CC2=O)cc1 (centres undefined)	14	-1	-1	/	0	1	/
O=C(COC(=O)c1c2c(nc3ccccc13)CCCCC2)c1ccc(Cl)s1	-3	-3	0	-13	5	0	/
OC(c1ccc(Cl)cc1)c1ncc(-c2ccccc2F)[nH]1 (centres undefined)	1	/	/	/	/	-3	/
COC(=O)C1=CC(=O)C=C(OC)[C@@]12Oc1cc(C)cc(OC)c1C2=O	/	/	/	/	/	88*	85*
Cc1cc(-c2n[nH]c(=S)n2N=Cc2ccc(-c3ccccc3)cc2)n[nH]1	/	/	/	/	/	8	/
S=C(N/N=C/c1ccco1)NC1CC2CCC1C2 (centres undefined)	3	10	6	19	19	27*	3
O=C(C1CCCN(C2CC(=O)N(c3ccc(Cl)cc3)C2=O)C1)N1CCCC1 (centres undefined)	8	/	19	1	-4	30*	3
Cc1ccc(-c2cc(C(=O)Nc3cccc(S(=O)(=O)N(C)C)c3)c3ccccc3n2)o1	18	8	4	-2	0	50*	56*
O=C(O)/C=C/C(=O)Nc1ccccc1SC(F)(F)F	-1	-2	-2	-5	2	61*	36*
CC(=O)COC(=O)C1CCN(S(=O)(=O)c2cc([N+](=O)[O-])ccc2Cl)CC1	1	6	1	5	27	4	/
CCO[C@H]1OC(C(N)=O)=C[C@@H](c2ccccc2)[C@@H]1CCCO	1	4	0	7	1	73*	-5
Cc1ccc(NC(=O)C2=NNC(=O)CC2)cc1S(=O)(=O)Nc1ccc(SC(F)F)cc1	-18	/	-4	/	2	27*	20
COc1ccc(NC(=O)CS(=O)(=O)c2cn(CC(=O)N3CCOCC3)c3ccccc23)cc1OC	-13	-3	-5	5	-4	35*	21*
Cc1cc(NS(=O)(=O)c2ccc(NC(=O)CSc3nnc(-c4ccncc4)n3Cc3ccco3)cc2)nc(C)n1	/	/	/	/	/	33*	-1
